Values after ≈ are worked out from the molar mass of the structure shown. Active and inactive are the calls of the source. The calls are words filed in the database; no cut-off is given here.
Columns and labels:
Staphylococcus aureus [1] = assay: Antimicrobial activity against Staphylococcus aureus CB1953 harboring rpoB H481Y, gyrA S84L, gyrA V598I, parC S80F, parC R570H mutant genes selected after CBR-2092 exposure for 7 days by broth microdilution method; format: functional; settings: CB1953, 168 h
Summary of the method: (§1)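 CLSI broth microdilution MIC in cation-adjusted Mueller-Hinton (MHII) broth supplemented with 0.002% (vol/vol) polysorbate 80, included to limit compound loss to plastic surfaces.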

Staphylococcus aureus [2] = assay: Antimicrobial activity against Staphylococcus aureus CB1882 harboring rpoB R484H mutant gene, L520 deficient gyrA gene and R236 duplicated parC gene by agar dilution method; format: functional
Summary of the method: (§2)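 CLSI agar dilution MIC on MHII base medium against stepwise-passage isolates; passage was in MHII broth without polysorbate 80, daily at 37°C.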

Staphylococcus aureus [3] = assay: Inhibition of protein synthesis in rifamycin-resistant Staphylococcus aureus CB370 harboring rpoB H481Y mutant gene assessed as decrease in L-[3,4,5-3H]leucine incorporation at 0.5 ug/ml; format: functional, organism-based
Summary of the method: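 Time-course radiolabel incorporation in S. aureus cultures with test agent. Precursors: [methyl-3H]thymidine (DNA), [5,6-3H]uridine (RNA), L-[3,4,5-3H]leucine (protein), [2,3-3H]D-alanine (cell wall). At each time point, incorporation with agent is expressed relative to the DMSO-treated control culture as percent incorporation. Time-zero incorporation is set to 100%.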

Staphylococcus aureus [4] = assay: Antimicrobial activity against rifampin-sensitive Staphylococcus aureus CB190 harboring rpoB H481Y mutant gene by broth microdilution method; format: functional; summary of the method: as §1
Staphylococcus aureus [5] = assay: Antimicrobial activity against Staphylococcus aureus CB1334 harboring rpoB H481Y, parC S80F,Q27H and gyrA S84L mutant genes selected after 0.8 ug/ml drug exposure by broth microdilution method; format: functional
Staphylococcus aureus [6] = assay: Antimicrobial activity against Staphylococcus aureus CB1523 harboring rpoB H481Y and gyrA A26V mutant genes selected after 0.25 ug/ml drug exposure by broth microdilution method; format: functional
Summary of the method: (§3)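 CLSI broth microdilution in cation-adjusted Mueller-Hinton (MHII) broth supplemented with 0.002% (vol/vol) polysorbate 80 to limit compound loss to plastic. Strains are spontaneous single-step mutants isolated on agar from an rpoB H481Y parent (RN4220 background), purified through drug-free passage with the resistance phenotype re-verified as stable before testing; target loci genotyped by PCR amplification and sequencing.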

Staphylococcus aureus [7] = assay: Inhibition of DNA synthesis in rifamycin-resistant Staphylococcus aureus CB370 harboring rpoB H481Y mutant gene assessed as decrease in [methyl-3H]thymidine incorporation at 0.5 ug/ml; format: functional, organism-based
Summary of the method: (§4)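 Macromolecular synthesis time course in S. aureus, measuring incorporation of [methyl-3H]thymidine (DNA), [5,6-3H]uridine (RNA) or [2,3-3H]D-alanine (cell wall). At each time point, incorporation is expressed as percent of the DMSO-treated control culture. Incorporation at time zero is set to 100%.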

Staphylococcus aureus [8] = assay: Antimicrobial activity against Staphylococcus aureus CB370 harboring rpoB H481Y mutant gene by broth microdilution method; format: functional; summary of the method: as §1
Staphylococcus aureus [9] = assay: Antimicrobial activity against Staphylococcus aureus CB815 harboring rpoB H481Y, gyrA […] and parC S80F mutant genes by broth microdilution method; format: functional; summary of the method: as §1
Staphylococcus aureus [10] = assay: Antimicrobial activity against Staphylococcus aureus CB1952 harboring rpoB S486L, gyrA […], gyrA E88Q, gyrA G532S, parC S80F, parC E84L mutant genes selected after CBR-2092 exposure for 21 days by broth microdilution method; format: functional; settings: CB1952, 504 h
Summary of the method: (§5)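 CLSI broth microdilution MIC in MHII with 0.002% polysorbate 80 against strains from 20–21 days of stepwise passage of rifamycin- and/or quinolone-resistant parents; CBR-2092 passages used MHII with 0.002% polysorbate 80.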

Staphylococcus aureus [11] = assay: Antimicrobial activity against rifampin-sensitive Staphylococcus aureus CB190 harboring rpoB D471G mutant gene by broth microdilution method; format: functional; summary of the method: as §1
Staphylococcus aureus [12] = assay: Antimicrobial activity against Staphylococcus aureus CB1884 by agar dilution method; format: functional; summary of the method: as §2
Staphylococcus aureus [13] = assay: Antimicrobial activity against Staphylococcus aureus CB1875 harboring gyrA […], parC R298K mutant genes and LNVIKEE461 inserted parC gene by broth microdilution method; format: functional
Summary of the method: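 CLSI broth microdilution MIC in MHII broth with 0.002% (vol/vol) polysorbate 80. Isolates came from daily stepwise broth passage at sub-MIC drug (MHII without polysorbate 80, 10^6 CFU/ml inoculum, 20–24 h shaking at 37°C), were purified drug-free, and were sequenced at target loci.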

Staphylococcus aureus [14] = assay: Inhibition of DNA synthesis in quinolone-resistant Staphylococcus aureus CB814 harboring gyrA S84L and parC S80F mutant genes assessed as decrease in [methyl-3H]thymidine incorporation at 0.5 ug/ml; format: functional, organism-based; summary of the method: as §4
Staphylococcus aureus [15] = assay: Antimicrobial activity against rifampin-sensitive Staphylococcus aureus CB190 harboring rpoB N474K mutant gene by broth microdilution method; format: functional; summary of the method: as §1
Staphylococcus aureus [16] = assay: Antimicrobial activity against Staphylococcus aureus CB815 harboring rpoB H481Y, gyrA S84L and parC S80F mutant genes by broth microdilution method
Staphylococcus aureus [17] = assay: Antimicrobial activity against Staphylococcus aureus CB1524 harboring rpoB H481Y and gyrA G773V mutant genes selected after 0.25 ug/ml drug exposure by broth microdilution method; format: functional; summary of the method: as §3
[18] = Inhibition of Staphylococcus aureus wild-type RNA polymerase RpoB
Summary of the method: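 Recombinant S. aureus σA RNA polymerase holoenzyme in a single-round transcription assay using the pGL2B-T7A1-G-less template. The 272-nucleotide G-less RNA product was quantified by gel electrophoresis. IC50 is the concentration halving the product formed without test agent.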

Staphylococcus aureus [19] = assay: Antimicrobial activity against Staphylococcus aureus CB1887 harboring rpoB R484H, L520 deficient gyrA, […], R236 duplicated parC and parC H103Y mutant genes selected after ABT-719 exposure for 20 days by broth microdilution method; format: functional; settings: CB1887, 480 h; summary of the method: as §5
Staphylococcus aureus [20] = assay: Antimicrobial activity against Staphylococcus aureus CB1871 harboring rpoB H481Y mutant gene by broth microdilution method
Staphylococcus aureus [21] = assay: Antimicrobial activity against rifampin-sensitive Staphylococcus aureus CB190 harboring rpoB D471Y mutant gene by broth microdilution method; format: functional; summary of the method: as §1
Staphylococcus aureus [22] = assay: Antimicrobial activity against Staphylococcus aureus CB370 harboring rifampin-resistant rpoB H481Y mutant gene by broth microdilution method; format: functional; summary of the method: as §1
Staphylococcus aureus [23] = assay: Antimicrobial activity against rifampin-sensitive Staphylococcus aureus CB190 harboring rpoB H481N mutant gene by broth microdilution method; format: functional; summary of the method: as §1
Staphylococcus aureus [24] = assay: Antimicrobial activity against Staphylococcus aureus CB1419 harboring rpoB H481Y and gyrA G572D mutant genes selected after 0.1 ug/ml drug exposure by broth microdilution method
Staphylococcus aureus [25] = assay: Antimicrobial activity against Staphylococcus aureus CB1947 harboring rpoB H481Y, gyrA S84L, E697 deficient gyrA, parC G167V mutant genes selected after CBR-2092 exposure for 20 days by broth microdilution method; settings: CB1947, 480 h

Compound: CO[C@H]1/C=C/O[C@@]2(C)Oc3c(C)c(O)c4c(O)c(c(/C=N/N5CCC(N(C)C6([C@@H]7CCN(c8c(F)cn9c(=O)c(C(=O)O)cc(C%10CC%10)c9c8C)C7)CC6)CC5)c(O)c4c3C2=O)NC(=O)/C(C)=C\C=C\[C@H](C)[C@H](O)[C@@H](C)[C@@H](O)[C@@H](C)[C@H](OC(C)=O)[C@@H]1C
- MIC (Staphylococcus aureus [1]): 16 µg/mL (≈ 13.3 µM)
- MIC (Staphylococcus aureus [2]): 0.5 µg/mL (≈ 0.415 µM)
- Activity (Staphylococcus aureus [3]): Active
- MIC (Staphylococcus aureus [4]): 0.12 µg/mL (≈ 0.0996 µM)
- MIC (Staphylococcus aureus [5]): 8 µg/mL (≈ 6.64 µM)
- MIC (Staphylococcus aureus [6]): 1 µg/mL (≈ 0.83 µM)
- Activity (Staphylococcus aureus [7]): Active
- MIC (Staphylococcus aureus [8]): 0.12 µg/mL (≈ 0.0996 µM)
- MIC (Staphylococcus aureus [9]): 1 µg/mL (≈ 0.83 µM)
- MIC (Staphylococcus aureus [10]): 31 µg/mL (≈ 25.7 µM)
- MIC (Staphylococcus aureus [11]): 0.25 µg/mL (≈ 0.207 µM)
- MIC (Staphylococcus aureus [12]): 4 µg/mL (≈ 3.32 µM)
- MIC (Staphylococcus aureus [13]): 0.008 µg/mL (≈ 0.00664 µM)
- Activity (Staphylococcus aureus [14]): Active
- MIC (Staphylococcus aureus [15]): 0.25 µg/mL (≈ 0.207 µM)
- MIC (Staphylococcus aureus [16]): 2 µg/mL (≈ 1.66 µM)
- MIC (Staphylococcus aureus [17]): 2 µg/mL (≈ 1.66 µM)
- IC50 [18]: 34 nM
- MIC (Staphylococcus aureus [19]): > 250 µg/mL
- MIC (Staphylococcus aureus [20]): 0.12 µg/mL (≈ 0.0996 µM)
- MIC (Staphylococcus aureus [21]): 0.25 µg/mL (≈ 0.207 µM)
- MIC (Staphylococcus aureus [22]): 0.12 µg/mL (≈ 0.0996 µM)
- MIC (Staphylococcus aureus [23]): 0.25 µg/mL (≈ 0.207 µM)
- MIC (Staphylococcus aureus [24]): 1 µg/mL (≈ 0.83 µM)
- MIC (Staphylococcus aureus [25]): 4 µg/mL (≈ 3.32 µM)
